In ChEMBL document CHEMBL4364253, “Application of Dually Activated Michael Acceptor to the Rational Design of Reversible Covalent Inhibitor for Enterovirus 71 3C Protease” (J Med Chem, 2019):
Activity calls are given as the source filed them.

How the values were obtained:
Enterovirus A71 [1] = experiment: Binding affinity to Enterovirus 71 3C protease assessed as enzyme-compound covalent adduct formation via Cys147 residue by measuring ratio of peak intensity of covalently modified to unmodified protein at 20 equivalent after 1 hr by HPLC-ESI/MS analysis
Procedure, shortened: (§1)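 Recombinant EV71 3C protease (40 µM) incubated with inhibitor at 30 °C in 50 mM Tris, 150 mM NaCl, 1 mM EDTA-2Na, pH 7.0. Free inhibitor and salts removed by three ultrafiltration washes with water (10 kDa cutoff). Analysis by HPLC-ESI-Orbitrap MS with 0.1% formic acid water/acetonitrile mobile phases. Spectra deconvoluted; modification given as adduct-to-unmodified protein peak intensity ratio (I_add/I_pro).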

Enterovirus A71 [2] = experiment: Binding affinity to Enterovirus 71 3C protease assessed as enzyme-compound covalent adduct formation via Cys147 residue by measuring ratio of peak intensity of covalently modified to unmodified protein at 10 equivalent after 30 mins by HPLC-ESI/MS analysis; procedure, shortened: as §1
Enterovirus A71 [3] = experiment: Irreversible covalent inhibition of Enterovirus 71 3C protease at 64 uM using NMA-IEALFQGPPK(DNP)FR as substrate and measured for 1 to 1.5 hrs by fluorescence method
Enterovirus A71 [4] = experiment: Antiviral activity against pseudotyped Enterovirus A71 infected in human muscular rhabdomyosarcoma cells treated prior to viral infection and measured after 24 hrs by luminescence method; type: functional, organism-based; settings: Enterovirus A
[5] = Inhibition of Enterovirus 71 E2004104-TW-CDC protease 3C (1549 to 1731 residues) expressed in Escherichia coli BL21(DE3) cells using Dacyl-KRTATVQGPSLDFE-Edans as substrate by fluorescence method; design: species or system Enterovirus A71
Enterovirus A71 [6] = experiment: Antiviral activity against Enterovirus A71 EV71/Shenzhen/120F1/09 infected in human muscular rhabdomyosarcoma cells assessed as reduction in virus-induced cell death incubated for 3 days by CCK-8 assay; type: functional, organism-based; settings: Enterovirus A, EV71/Shenzhen/120F1/09, 72 h
[7] = molecular target: T1, Cathepsin K (Homo sapiens) (UniProt P43235); experiment: Inhibition of human Cathepsin K at 50 uM using Ac-LR-AFC as substrate preincubated for 10 to 15 mins followed by substrate addition and measured for 30 to 60 mins by fluorescence method relative to control
T1 sequence (whole entry): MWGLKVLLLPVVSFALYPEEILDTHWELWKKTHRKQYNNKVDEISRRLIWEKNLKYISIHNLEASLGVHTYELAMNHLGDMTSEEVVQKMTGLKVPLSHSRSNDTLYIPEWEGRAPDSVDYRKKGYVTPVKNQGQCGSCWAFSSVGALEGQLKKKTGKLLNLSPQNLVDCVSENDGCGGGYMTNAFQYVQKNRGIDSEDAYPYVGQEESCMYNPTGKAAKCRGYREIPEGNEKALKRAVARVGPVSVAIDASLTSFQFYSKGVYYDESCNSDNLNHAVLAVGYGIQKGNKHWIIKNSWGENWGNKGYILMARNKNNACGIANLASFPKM

Enterovirus A71 [8] = experiment: Antiviral activity against pseudotyped FY Enterovirus A71 harboring luciferase reporter gene infected in HEK-293T cells in presence of glutathione by Bright-Glo Luciferase Assay; type: functional, organism-based
Enterovirus A71 [9] = experiment: Antiviral activity against pseudotyped FY Enterovirus A71 harboring luciferase reporter gene infected in HEK-293T cells in presence of lysine by Bright-Glo Luciferase Assay; type: functional, organism-based
[10] = molecular target: Chymotrypsinogen A (Bos taurus) (UniProt P00766); experiment: Inhibition of bovine pancreas alpha-chymotrypsin at 50 uM after 30 mins using N-Succinyl-L-phenylalanine- p-nitroanilide measured for 30 mins
Enterovirus A71 [11] = experiment: Inhibition of Enterovirus 71 3C protease in presence of glutathione
Enterovirus A71 [12] = experiment: Inhibition of Enterovirus 71 3C protease in presence of lysine
[13] = Reversible inhibition of Enterovirus 71 3C protease assessed as overall inhibition constant using NMA-IEALFQGPPK(DNP)FR as substrate pre-incubated for 30 mins followed by substrate addition and measured over 30 mins by fluorescence method; design: species or system Enterovirus A71
Enterovirus A71 [14] = experiment: Reversible inhibition of Enterovirus 71 3C protease assessed as recovery of enzyme activity at 10 to 20 equivalent using peptide substrate pre-incubated for 1 hr followed by dilution prior to substrate addition using ultra-filtered sample relative to control; design: scale not given: the % may be the effect or the level left
[15] = molecular target: T2, Calpain-1 catalytic subunit (Homo sapiens) (UniProt P07384); experiment: Inhibition of human Calpain1 at 50 uM using Ac-LLY-AFC as substrate preincubated for 5 mins followed by substrate addition and measured after 10 mins by fluorescence method relative to control
T2 sequence (whole entry): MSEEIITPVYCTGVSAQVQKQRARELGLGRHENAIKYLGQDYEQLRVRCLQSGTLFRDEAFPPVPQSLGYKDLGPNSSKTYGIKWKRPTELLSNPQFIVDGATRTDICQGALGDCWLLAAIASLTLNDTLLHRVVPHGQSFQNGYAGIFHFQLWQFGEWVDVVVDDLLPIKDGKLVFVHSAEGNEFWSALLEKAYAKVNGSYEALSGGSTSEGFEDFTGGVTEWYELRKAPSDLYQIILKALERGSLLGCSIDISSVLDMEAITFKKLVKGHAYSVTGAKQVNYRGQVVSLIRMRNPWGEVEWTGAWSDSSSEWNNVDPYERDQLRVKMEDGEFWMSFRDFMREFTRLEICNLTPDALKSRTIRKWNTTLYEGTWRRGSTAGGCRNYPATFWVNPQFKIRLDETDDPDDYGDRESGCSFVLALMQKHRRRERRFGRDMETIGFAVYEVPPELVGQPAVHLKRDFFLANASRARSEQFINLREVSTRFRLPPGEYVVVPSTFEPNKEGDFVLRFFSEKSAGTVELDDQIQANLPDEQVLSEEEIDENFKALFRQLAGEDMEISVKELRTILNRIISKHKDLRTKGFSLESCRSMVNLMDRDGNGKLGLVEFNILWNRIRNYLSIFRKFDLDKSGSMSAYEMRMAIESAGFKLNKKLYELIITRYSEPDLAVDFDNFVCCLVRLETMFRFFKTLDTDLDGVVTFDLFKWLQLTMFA

Enterovirus A71 [16] = experiment: Inhibition of Enterovirus 71 3C protease in presence of ethanolamine
Enterovirus A71 [17] = experiment: Reversible inhibition of Enterovirus 71 3C protease assessed as recovery of enzyme activity at 10 to 20 equivalent using peptide substrate pre-incubated for 1 hr followed by dialysis and subsequent substrate addition measured up to 72 hrs relative to control; design: scale not given: the % may be the effect or the level left
Enterovirus A71 [18] = experiment: Binding affinity to Enterovirus 71 3C protease assessed as enzyme-compound covalent adduct formation via Cys147 residue by measuring ratio of peak intensity of covalently modified to unmodified protein at 10 to 20 equivalent after 1 hr by HPLC-ESI/MS analysis; procedure, shortened: as §1
Enterovirus A71 [19] = experiment: Antiviral activity against pseudotyped FY Enterovirus A71 harboring luciferase reporter gene infected in HEK-293T cells in presence of ethanolamine by Bright-Glo Luciferase Assay; type: functional, organism-based
Enterovirus A71 [20] = experiment: Binding affinity to Enterovirus 71 3C protease assessed as enzyme-compound covalent adduct formation via Cys147 residue after 1 hr by HPLC-ESI/MS analysis
RD [21] = experiment: Cytotoxicity against human RD cells at 33 uM after 24 hrs by WST-1 assay; type: cell-based
RD [22] = experiment: Cytotoxicity against human RD cells at 100 uM after 24 hrs by WST-1 assay relative to control; type: cell-based
Enterovirus A71 [23] = experiment: Slow-binding inhibition of Enterovirus 71 3C protease up to 3 uM using NMA-IEALFQGPPK(DNP)FR as substrate by fluorescence method
Enterovirus A71 [24] = experiment: Inhibition of Enterovirus 71 3C protease assessed as induction of rapid equilibrium for enzyme-inhibitor complex formation up to 1.5 uM using NMA-IEALFQGPPK(DNP)FR as substrate by fluorescence method

In the case of Cc1cc(C(=O)N[C@@H](Cc2ccc(F)cc2)C(=O)N[C@H](/C=C/C#N)C[C@@H]2CCCNC2=O)no1, the Ratio (Enterovirus A71 [1]) is reported as > 100, the Ratio (Enterovirus A71 [2]) is reported as > 100 and the inhibition (Enterovirus A71 [3]) is reported as “Active”. For the same compound, the EC50 (Enterovirus A71 [4]) was 37000 nM.

CCOC(=O)/C=C/[C@H](C[C@@H]1CCNC1=O)NC(=O)[C@@H](CC(=O)[C@@H](NC(=O)c1cc(C)on1)C(C)C)Cc1ccc(F)cc1 [RUPINTRIVIR] showed an IC50 [5] of 1600 nM and an EC50 (Enterovirus A71 [6]) of 41 nM.

With Cc1cc(C(=O)N[C@@H](Cc2ccc(F)cc2)C(=O)N[C@H](/C=C(\C#N)C(=O)N(C)C(=O)OC(C)(C)C)C[C@@H]2CCCNC2=O)no1 the inhibition [7] was < 50%, the Activity (Enterovirus A71 [8]) was “Active” and the Activity (Enterovirus A71 [9]) was “Active”. The inhibition [10] was “inactive”, the inhibition (Enterovirus A71 [11]) was “inactive” and the inhibition (Enterovirus A71 [12]) was “Active”. For the same compound, the Ki [13] was 9.3 nM, the Activity (Enterovirus A71 [14]) was “Active” and the inhibition [15] was < 50%. For the same compound, the inhibition (Enterovirus A71 [16]) was “Active”, the Activity (Enterovirus A71 [17]) was 30% and the EC50 (Enterovirus A71 [4]) was 51 nM. The Ratio (Enterovirus A71 [18]) was 1.5 and the Activity (Enterovirus A71 [19]) was “Active”.

In the case of COC(=O)/C(C#N)=C/[C@H](C[C@@H]1CCCNC1=O)NC(=O)[C@H](Cc1ccc(F)cc1)NC(=O)c1cc(C)on1, the inhibition [7] is reported as < 50%, the Activity (Enterovirus A71 [8]) is reported as “Active” and the Activity (Enterovirus A71 [9]) is reported as “Active”. The inhibition [10] was “inactive”, the inhibition (Enterovirus A71 [11]) was “inactive” and the inhibition (Enterovirus A71 [12]) was “Active”. For the same compound, the Ki [13] was 9.4 nM, the Activity (Enterovirus A71 [20]) was “inactive” and the Activity (Enterovirus A71 [14]) was 65 to 85%. For the same compound, the inhibition [15] was < 50%, the inhibition (Enterovirus A71 [16]) was “Active” and the Activity (Enterovirus A71 [17]) was 50%. The EC50 (Enterovirus A71 [4]) was 53 nM and the Activity (Enterovirus A71 [19]) was “Active”.

With Cc1cc(C(=O)N[C@@H](Cc2ccc(F)cc2)C(=O)N[C@H](/C=C(\C#N)c2ccc(C(F)(F)F)cc2)C[C@@H]2CCCNC2=O)no1 the Activity (RD [21]) was “Toxic”, the Activity (RD [22]) was 100% and the EC50 (Enterovirus A71 [4]) was 1400 nM.

In the case of CCN(C(=O)OC(C)(C)C)C(=O)/C(C#N)=C/[C@H](C[C@@H]1CCCNC1=O)NC(=O)[C@H](Cc1ccc(F)cc1)NC(=O)c1cc(C)on1, the inhibition (Enterovirus A71 [23]) is reported as “Active”, the Ki [13] is reported as 24 nM and the EC50 (Enterovirus A71 [4]) is reported as 67 nM.

With Cc1cc(C(=O)N[C@@H](Cc2ccc(F)cc2)C(=O)N[C@H](/C=C(\C#N)C(=O)OC(C)(C)C)C[C@@H]2CCCNC2=O)no1 the Ki [13] was 6.7 nM, the inhibition (Enterovirus A71 [24]) was “Active” and the Activity (Enterovirus A71 [20]) was “inactive”. For the same compound, the Activity (Enterovirus A71 [14]) was 65 to 85% and the EC50 (Enterovirus A71 [4]) was 30 nM.
